Drawing on ChEMBL document CHEMBL1255221, “Synthesis and evaluation of selected key methyl ether derivatives of vancomycin aglycon” (2010), this text covers MIC for nine compounds.

Each structure is given as a SMILES string. Converted amounts (≈) assume the structure as drawn. Bounds are passed on as bounds.

Type in all cases: functional
Test [1] relates to Enterococcus faecalis. Kind of test: Antimicrobial activity against vancomycin B-resistant Enterococcus faecalis ATCC 51299. Summed up:
(§1)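 MIC measured in a microtiter plate-based antimicrobial assay, in μg/mL. VanA E. faecalis BM4166 is vancomycin- and teicoplanin-resistant; VanB E. faecalis ATCC 51299 is vancomycin-resistant and teicoplanin-sensitive. Both strains carry a vancomycin-inducible resistance pathway, switching from D-Ala-D-Ala to D-Ala-D-Lac cell-wall precursors on glycopeptide exposure.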

The next test concerns Staphylococcus aureus. Kind of test: Antimicrobial activity against Staphylococcus aureus ATCC 25923.
Test [2] relates to Enterococcus faecalis. Kind of test: Antimicrobial activity against vancomycin A-resistant Enterococcus faecalis BM 4166. Put shortly:
as §1

Consider `CN[C@H](CC(C)C)C(=O)N[C@H]1C(=O)N[C@@H](CC(N)=O)C(=O)N[C@H]2C(=O)N[C@H]3C(=O)N[C@H](C(=O)N[C@@H](C(=O)O)c4cc(OC)cc(OC)c4-c4cc3ccc4OC)[C@H](O)c3ccc(c(Cl)c3)Oc3cc2cc(c3OC)Oc2ccc(cc2Cl)[C@H]1O`, for which the MIC (commonly the smallest concentration in the dilution series that meets the test's criterion for growth inhibition) turned out to be 2.5 µg/mL (≈ 2.08 µM) in the test with Enterococcus faecalis [1], 1.25 µg/mL (≈ 1.04 µM) against Staphylococcus aureus and 80 µg/mL (≈ 66.7 µM) against Enterococcus faecalis [2].
Regarding `CN[C@H](CC(C)C)C(=O)N[C@H]1C(=O)N[C@@H](CC(N)=O)C(=O)N[C@H]2C(=O)N[C@H]3C(=O)N[C@H](C(=O)N[C@@H](C(=O)OC)c4cc(OC)cc(OC)c4-c4cc3ccc4OC)[C@H](O)c3ccc(c(Cl)c3)Oc3cc2cc(c3OC)Oc2ccc(cc2Cl)[C@H]1O`, the MIC against Enterococcus faecalis [1] was 1.25 µg/mL (≈ 1.03 µM); in the test on Staphylococcus aureus, 1.25 µg/mL (≈ 1.03 µM); in the test with Enterococcus faecalis [2] it was 40 µg/mL (≈ 32.9 µM).
As for `CN[C@@H](CC(C)C)C(=O)N[C@H]1C(=O)N[C@@H](CC(N)=O)C(=O)N[C@H]2C(=O)N[C@H]3C(=O)N[C@H](C(=O)N[C@@H](C(=O)O)c4cc(O)cc(O)c4-c4cc3ccc4O)[C@H](O)c3ccc(c(Cl)c3)Oc3cc2cc(c3O[C@@H]2O[C@H](CO)[C@@H](O)[C@H](O)[C@H]2O[C@H]2C[C@](C)(NCc3ccc(-c4ccc(Cl)cc4)cc3)[C@H](O)[C@H](C)O2)Oc2ccc(cc2Cl)[C@H]1O`, the MIC with Enterococcus faecalis [1] came out at 0.03 µg/mL (≈ 0.0182 µM); against Staphylococcus aureus, 0.03 µg/mL (≈ 0.0182 µM); against Enterococcus faecalis [2], 10 µg/mL (≈ 6.06 µM).
On to `CN[C@H](CC(C)C)C(=O)N[C@H]1C(=O)N[C@@H](CC(N)=O)C(=O)N[C@H]2C(=O)N[C@H]3C(=O)N[C@H](C(=O)N[C@@H](C(=O)O)c4cc(OC)cc(OC)c4-c4cc3ccc4O)[C@H](O)c3ccc(c(Cl)c3)Oc3cc2cc(c3O)Oc2ccc(cc2Cl)[C@H]1O`, for which the MIC stood at 120 µg/mL (≈ 102 µM) in the test on Enterococcus faecalis [1], 10 µg/mL (≈ 8.53 µM) against Staphylococcus aureus and 640 µg/mL (≈ 546 µM) in the test with Enterococcus faecalis [2].
For `CN[C@H](CC(C)C)C(=O)N[C@H]1C(=O)N[C@@H](CC(N)=O)C(=O)N[C@H]2C(=O)N[C@H]3C(=O)N[C@H](C(=O)N[C@@H](C(=O)O)c4cc(OC)cc(O)c4-c4cc3ccc4OC)[C@H](O)c3ccc(c(Cl)c3)Oc3cc2cc(c3O)Oc2ccc(cc2Cl)[C@H]1O` the same measures were 120 µg/mL (≈ 102 µM), 10 µg/mL (≈ 8.53 µM) and 640 µg/mL (≈ 546 µM).
In the case of `CN[C@H](CC(C)C)C(=O)N[C@H]1C(=O)N[C@@H](CC(N)=O)C(=O)N[C@H]2C(=O)N[C@H]3C(=O)N[C@H](C(=O)N[C@@H](C(=O)O)c4cc(OC)cc(OC)c4-c4cc3ccc4OC)[C@H](O)c3ccc(c(Cl)c3)Oc3cc2cc(c3O)Oc2ccc(cc2Cl)[C@H]1O`, the MIC came to 10 µg/mL (≈ 8.43 µM) against Enterococcus faecalis [1] and 640 µg/mL (≈ 540 µM) in the test with Enterococcus faecalis [2].
Take `CN[C@H](CC(C)C)C(=O)N[C@H]1C(=O)N[C@@H](CC(N)=O)C(=O)N[C@H]2C(=O)N[C@H]3C(=O)N[C@H](C(=O)N[C@@H](C(=O)O)c4cc(O)cc(O)c4-c4cc3ccc4O)[C@H](O)c3ccc(c(Cl)c3)Oc3cc2cc(c3OC)Oc2ccc(cc2Cl)[C@H]1O`: the MIC against Enterococcus faecalis [1] stood at 40 µg/mL (≈ 34.5 µM); in the test on Staphylococcus aureus it was 1.25 µg/mL (≈ 1.08 µM); in the test on Enterococcus faecalis [2], 240 µg/mL (≈ 207 µM).
As to `CN[C@H](CC(C)C)C(=O)N[C@H]1C(=O)N[C@@H](CC(N)=O)C(=O)N[C@H]2C(=O)N[C@H]3C(=O)N[C@H](C(=O)N[C@H](C(=O)O)c4cc(O)cc(O)c4-c4cc3ccc4O)[C@H](O)c3ccc(c(Cl)c3)Oc3cc2cc(c3O)Oc2ccc(cc2Cl)[C@H]1O` [VANCOMYCIN AGLYCON], the MIC against Enterococcus faecalis [1] was over 40 µg/mL; in the test with Staphylococcus aureus it was 0.6 µg/mL (≈ 0.525 µM); with Enterococcus faecalis [2], over 100 µg/mL.
With `CN[C@H](CC(C)C)C(=O)N[C@H]1C(=O)N[C@@H](CC(N)=O)C(=O)N[C@H]2C(=O)N[C@H]3C(=O)N[C@H](C(=O)N[C@H](C(=O)O)c4cc(O)cc(O)c4-c4cc3ccc4O)[C@H](O)c3ccc(c(Cl)c3)Oc3cc2cc(c3O[C@@H]2O[C@H](CO)[C@@H](O)[C@H](O)[C@H]2O[C@H]2C[C@](C)(N)[C@H](O)[C@H](C)O2)Oc2ccc(cc2Cl)[C@H]1O` [VANCOMYCIN], the MIC in the test on Enterococcus faecalis [1] was 120 µg/mL (≈ 82.8 µM); in the test with Enterococcus faecalis [2], 2000 µg/mL (≈ 1380 µM).
